Our source for the HD50, TBPS IC50 and EC50 values is ChEMBL document CHEMBL1134654, “Alpha-amino acid phenolic ester derivatives: novel water-soluble general anesthetic agents which allosterically modulate GABA(A) receptors” (J Med Chem, 2001).

In one experiment the test system is Mus musculus. Kind of experiment: Loss of righting reflex following i.v. administration in mice. Type of experiment: functional. In short, it runs like this: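 Male MF-1 mice in groups of eight given compound in saline iv via lateral tail vein over 10 s (10 mL/kg). Doses on a umol/kg scale, extra doses added to narrow range. Animals boxed separately; loss of righting reflex lasting ≥30 s scored. HD50 with 95% confidence limits by probit analysis.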

The target of experiment [1] is GABA-A receptor; anion channel (Rattus norvegicus) (UniProt O09028+P15431+P18506+P18508+P19969+P20236+P23574+P23576+P28471+P28473+P30191+P62813+P63079+P63138+Q91ZM7+Q9ES14). Nature of the experiment: Ability to inhibit [35S]t-butyl-bicyclophosphorothionate binding by 50% to rat whole brain membrane. Type of experiment: tissue-based. In short, it runs like this:
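Male Wistar rat whole-brain membranes, washed with four freeze–thaw cycles. 100 ug membrane protein incubated with [35S]TBPS (2 nM final) in 20 mM KH2PO4/200 mM KCl, pH 7.4, containing GABA 600 nM final. Incubated 150 min at about 22 °C on shaker; vacuum filtration through GF/B filters; scintillation counting. Nonspecific binding with 200 uM picrotoxin. Reported as IC50, mean ± SEM.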

The target in experiment [2] is T1, GABA-A receptor; alpha-1/beta-3/gamma-2 (Homo sapiens, UniProt P14867+P18507+P28472).
T1 sequence (P14867 whole entry): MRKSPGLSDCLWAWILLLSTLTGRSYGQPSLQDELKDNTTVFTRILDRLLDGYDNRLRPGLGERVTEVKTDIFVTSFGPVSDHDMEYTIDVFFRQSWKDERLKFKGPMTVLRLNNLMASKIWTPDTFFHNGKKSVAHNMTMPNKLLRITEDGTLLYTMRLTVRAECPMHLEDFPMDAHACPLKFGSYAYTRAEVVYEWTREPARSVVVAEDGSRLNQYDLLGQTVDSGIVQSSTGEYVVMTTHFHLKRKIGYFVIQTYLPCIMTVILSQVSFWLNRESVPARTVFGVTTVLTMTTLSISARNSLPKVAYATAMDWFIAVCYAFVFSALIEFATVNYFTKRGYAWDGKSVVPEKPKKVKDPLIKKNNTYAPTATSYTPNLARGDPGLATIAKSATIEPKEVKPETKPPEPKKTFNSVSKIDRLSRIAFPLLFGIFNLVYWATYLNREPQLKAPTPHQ
T1 sequence (P18507 whole entry): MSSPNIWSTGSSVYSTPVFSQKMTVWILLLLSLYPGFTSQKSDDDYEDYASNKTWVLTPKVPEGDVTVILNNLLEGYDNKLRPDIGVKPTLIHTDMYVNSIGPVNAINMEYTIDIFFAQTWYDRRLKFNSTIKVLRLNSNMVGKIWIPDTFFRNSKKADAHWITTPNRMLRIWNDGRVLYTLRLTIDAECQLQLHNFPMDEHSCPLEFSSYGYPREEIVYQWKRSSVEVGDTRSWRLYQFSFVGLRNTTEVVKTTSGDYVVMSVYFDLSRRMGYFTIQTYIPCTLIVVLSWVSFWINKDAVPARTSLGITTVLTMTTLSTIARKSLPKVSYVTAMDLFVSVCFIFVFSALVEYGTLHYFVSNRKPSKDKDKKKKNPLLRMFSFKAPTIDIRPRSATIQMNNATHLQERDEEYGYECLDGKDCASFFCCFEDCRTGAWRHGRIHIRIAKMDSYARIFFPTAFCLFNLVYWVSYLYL
T1 sequence (P28472 whole entry): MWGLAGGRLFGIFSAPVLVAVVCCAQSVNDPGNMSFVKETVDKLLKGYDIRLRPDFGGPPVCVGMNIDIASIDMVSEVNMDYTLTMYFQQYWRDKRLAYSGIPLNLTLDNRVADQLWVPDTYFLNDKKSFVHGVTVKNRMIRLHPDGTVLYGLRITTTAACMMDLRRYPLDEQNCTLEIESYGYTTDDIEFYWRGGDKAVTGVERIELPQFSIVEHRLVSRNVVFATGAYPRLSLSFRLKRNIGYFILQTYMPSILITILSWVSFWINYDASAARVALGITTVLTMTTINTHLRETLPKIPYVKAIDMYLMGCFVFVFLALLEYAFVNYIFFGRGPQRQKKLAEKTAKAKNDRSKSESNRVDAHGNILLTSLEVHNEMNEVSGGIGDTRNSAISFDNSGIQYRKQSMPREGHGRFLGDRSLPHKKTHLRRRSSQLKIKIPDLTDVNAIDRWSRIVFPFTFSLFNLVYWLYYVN
Nature of the experiment: GABA-modulatory action compound was evaluated on Oocytes expressing recombinant human alpha-1-beta-3-gamma-2L GABA A receptor at concentrations of >=100 micro<M. In kind it is protein-complex assay. In short, it runs like this: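 Oocytes expressing human α1β3γ2L receptors, used 2–12 days after cRNA injection, were recorded with two electrodes at 18–22 °C. […] Compound was preapplied 30–60 s, then co-applied with EC10 GABA. Peak current was read manually; EC50 came from the fitted curve; mean ± s.e.mean.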

Experiment [3] addresses T1, GABA-A receptor; alpha-1/beta-3/gamma-2. Kind of experiment: GABA-mimetic action on Oocytes expressing human alpha-1-beta-3-gamma-2L GABA-A receptor subunits at >=100 uM.

In the experiment on Mus musculus, `COc1cccc(OC)c1NC(=O)[C@@H](C)N1CCc2ccccc2C1` displayed an HD50 of 44.1 µmol/kg. The TBPS IC50 in experiment [1] is above 10 µM.
The EC50 is the concentration giving half of the maximal effect. For the compound `CC[C@H](C(=O)Oc1c(OC)cc(C)cc1OC)N(CCOC)CCOC` [ORG-24447], the HD50 in the experiment on Mus musculus is 18 µmol/kg. In experiment [1], this compound showed a TBPS IC50 of 16 µM. Also, in experiment [2], the EC50 stood at 10 µM.
`COc1cccc(OC)c1OC(=O)[C@@H](C)N1CCOCC1.Cl` came in with an HD50 with Mus musculus of 85.9 µmol/kg. Further, the TBPS IC50 in experiment [1] was above 100 µM. Further, the EC50 in experiment [2] came to 198 µM.
In the experiment on Mus musculus, `COCCN(CCOC)C(C(=O)Oc1c(OC)cccc1OC)C(C)C` (stereo not drawn) had an HD50 of 26.9 µmol/kg. In addition, the TBPS IC50 in experiment [1] was above 10 µM.
The corresponding values for `COc1cccc(OC)c1C(=O)NCCN1CCc2ccccc2C1` are 45.7 µmol/kg and above 100 µM.
As to `CCCC(C(=O)Oc1c(OC)cccc1OC)N(CCOC)CCOC` (stereo not drawn), the HD50 in the experiment on Mus musculus turned out to be 12.4 µmol/kg. Besides, the TBPS IC50 in experiment [1] was found to be 7.7 µM.
Take `CC[C@H](C(=O)Oc1c(OC)cccc1OC)N(CCOC)CCOC`: in experiment [1], the TBPS IC50 turned out to be 7.4 µM.
As to `COc1cccc(OC)c1C(=O)OCCN1CCc2ccccc2C1`, in the experiment on Mus musculus, the HD50 was 19 µmol/kg. In experiment [1], this compound displayed a TBPS IC50 above 30 µM.
In the experiment with Mus musculus, `CCC(C(=O)Oc1c(OC)cc(C)cc1OC)N(CCOC)CCOC` (stereo not drawn) came in with an HD50 of 21.7 µmol/kg. This compound also came in with a TBPS IC50 in experiment [1] of 29.3 µM.
In the case of `CC(C)c1cccc(C(C)C)c1O` [PROPOFOL], the EC50 in experiment [2] worked out at 4.1 µM; in experiment [3], 50 µM.
As to `COc1cc(C)cc(OC)c1OC(=O)C(C)(C)N1CCOCC1`, the HD50 in the experiment with Mus musculus is 53.8 µmol/kg. Moreover, the TBPS IC50 in experiment [1] was above 10 µM.
For `CCC(C(=O)Oc1c(OC)cccc1OC)N(CCOC)CCOC` (stereo not drawn), the TBPS IC50 in experiment [1] amounted to 24.3 µM.
For `CC(C)c1cccc(C(C)C)c1OC(=O)CN1CCOCC1`, the HD50 in the experiment on Mus musculus turned out to be 98.1 µmol/kg.
Compound `COc1cccc(OC)c1OC(=O)C(C)N1CCc2ccccc2C1` (stereo not drawn) had an HD50 in the experiment on Mus musculus of 33.2 µmol/kg. This compound also registered a TBPS IC50 in experiment [1] of 4.8 µM. Besides, the EC50 in experiment [2] is 5.5 µM.
`CCCCC(C(=O)Oc1c(OC)cccc1OC)N(CCOC)CCOC` (stereo not drawn) yielded an HD50 in the experiment on Mus musculus of 11 µmol/kg. In experiment [1], the TBPS IC50 was found to be 1.6 µM.
In the experiment with Mus musculus, `CCC[C@H](C(=O)Oc1c(OC)cccc1OC)N(CCOC)CCOC` had an HD50 of 7.3 µmol/kg. The TBPS IC50 in experiment [1] amounted to 3.2 µM.
As for `CCC(C(=O)Oc1c(OC)cccc1OC)N1CCOCC1` (stereo not drawn), the HD50 in the experiment on Mus musculus was 38 µmol/kg. In experiment [1], this compound had a TBPS IC50 above 10 µM.
For `CCC(C(=O)Oc1c(OC)cc(C)cc1OC)N1CCOCC1` (stereo not drawn), the HD50 in the experiment with Mus musculus stood at 68.1 µmol/kg.
For `COc1cccc(OC)c1OC(=O)[C@H](C)N1CCc2ccccc2C1`, the HD50 with Mus musculus was 82.6 µmol/kg. Besides, the TBPS IC50 in experiment [1] was found to be 23.8 µM. For the same compound, the EC50 in experiment [2] is above 100 µM.
In the experiment on Mus musculus, `COc1cccc(OC)c1OC(=O)[C@@H](C)N1CCc2ccccc2C1` came in with an HD50 of 20.7 µmol/kg. This compound displayed a TBPS IC50 in experiment [1] of 3.3 µM. In addition, the EC50 in experiment [2] was determined as 4.1 µM.
`COc1cccc(OC)c1OC(=O)C(c1ccccc1)N1CCOCC1` (stereo not drawn) displayed an HD50 in the experiment with Mus musculus of 39.6 µmol/kg. The TBPS IC50 in experiment [1] was found to be 66 µM.
